# Source: PubChem BioAssay (several laboratories)
# Rows were chosen to be rich in hits. Some 1.9% of all compounds tested hit in one or more screens of this group.
# Runt-SMMHC FRET – inhibitors of RUNX1 Runt–CBFb-SMMHC binding, primary screen, biochemical, FRET, Cerulean-Runt, Venus-CBFb-SMMHC, uHTS; Cerulean-Runt/Venus-CBFb-SMMHC FRET ratio 530/480, 1 h; AID 1434, 2008; inhibition, % at 20 µM; actives 0.74% (n = 220,000); Runt-related transcription factor 1 (Homo sapiens) + Core-binding factor subunit beta …;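 active = mean inhibition across duplicate retests at 20 µM reaching about 50%, limit read from the data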;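 note: inhibitors lower the FRET ratio by blocking Runt binding to CBFb-SMMHC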
# Target sequence (Q01196 whole entry, looked up): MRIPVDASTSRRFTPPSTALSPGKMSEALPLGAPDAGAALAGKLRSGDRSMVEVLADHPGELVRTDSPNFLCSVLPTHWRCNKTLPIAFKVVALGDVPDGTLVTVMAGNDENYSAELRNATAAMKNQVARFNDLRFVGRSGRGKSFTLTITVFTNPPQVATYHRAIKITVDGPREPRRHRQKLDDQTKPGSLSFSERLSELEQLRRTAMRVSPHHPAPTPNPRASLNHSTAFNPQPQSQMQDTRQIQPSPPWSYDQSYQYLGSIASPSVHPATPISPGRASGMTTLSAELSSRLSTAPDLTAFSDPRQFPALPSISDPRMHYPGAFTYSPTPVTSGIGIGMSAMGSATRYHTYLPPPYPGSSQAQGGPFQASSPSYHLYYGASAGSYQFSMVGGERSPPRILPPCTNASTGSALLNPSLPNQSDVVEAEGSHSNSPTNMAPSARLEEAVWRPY
# Target sequence (Q13951 whole entry, looked up): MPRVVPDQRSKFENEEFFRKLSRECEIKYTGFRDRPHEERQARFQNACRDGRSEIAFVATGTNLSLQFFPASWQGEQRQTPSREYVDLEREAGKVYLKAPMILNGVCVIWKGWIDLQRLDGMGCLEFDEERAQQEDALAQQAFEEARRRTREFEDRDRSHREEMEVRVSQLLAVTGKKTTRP
# Hck-Nef inh – inhibitors of Nef-activated human Hck kinase, primary screen, biochemical, Z-Lyte FRET, 384-well, Hck-YEEI; Tyrosine-protein kinase HCK (Homo sapiens), P08631; Recombinant Hck-YEEI plus Nef, Z-Lyte FRET kinase assay; inhibition, % at 20 µM; actives 0.68% (n = 220,000);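 active = Hck-Nef kinase inhibition above about 50%, limit read from the data; inactive = inhibition below that limit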
# Runt-CBFb FRET – inhibitors of RUNX1 Runt–CBFb binding, primary screen, biochemical, FRET, Cerulean-Runt, Venus-CBFb, uHTS. actives 0.46% (n = 220,000). Cerulean-Runt/Venus-CBFb FRET ratio 530/480, 1 h. Runt-related transcription factor 1 (Homo sapiens) + Core-binding factor subunit beta …. AID 1496, 2009. inhibition, % at 20 µM;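 active = inhibition over about 50% at 20 µM in the single-dose screen, limit read from the data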
#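 Doses: 20 µM compound in 1% DMSO | Material: Cerulean-labeled Runt domain protein | Amount: Each fluorescent fusion protein 100 nM | Schedule: Two 1 h room-temperature incubations shielded from light | Measured by: FRET fluorescence | Evaluation: Loss of energy transfer signal | Controls: Unlabeled CBFb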
# RanGTP-Impb inh – inhibitors of RanGTP-importin-beta interaction, primary screen, biochemical, FRET, CFP-Ran, YFP-importin-beta, homogeneous. Ran GTPase (GTP-bound) - importin-beta complex. cell-free CFP-Ran/YFP-importin-beta FRET ratio. inhibition, % (test concentration not listed). actives 1.1% (n = 300,000);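 active = more than half of the replicate wells show a fall in the fluorescence ratio signal beyond about 16%, limit read from the data, passing the limit was not always enough; inconclusive = exactly half of the replicate wells pass the set limit; inactive = fewer than half of replicates pass the limit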
# YIC counter – YIC intramolecular FRET probe signal interference, dose response, counter-screen for RanGTP-importin-beta inhibitor project, biochemical, fluorescence FRET. shares compounds with RanGTP-Impb inh. Purified YIC probe, intramolecular FRET ratio YFP/CFP. IC50, µM. actives 40% (n = 1,000). AID 435026, 2010;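 active = fitted half-maximal inhibitory concentration no more than tenfold above the top dose tested; inconclusive = flat fit with 30 to 70% activity, or poor fit; inactive = half-maximal concentration beyond tenfold above the top dose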
# Hits are given with their value; 0 = inactive; ? = inconclusive; - = no result shown.
SMILES,Runt-SMMHC FRET,Hck-Nef inh,Runt-CBFb FRET,RanGTP-Impb inh,YIC counter
C[C@@H]1CCCCO[C@H](CN(C)Cc2ccc3c(c2)OCO3)[C@@H](C)CN([C@H](C)CO)C(=O)c2cc(NC(=O)CCCN(C)C)ccc2O1,-,-,-,-,0
Nc1nc2nc(-c3ccc(OCc4ccccc4)cc3)cc(C(F)(F)F)n2n1,92,0,80,34,5
COc1ccc(OC)c(N(CC(=O)O)S(=O)(=O)c2ccc(OC)c(OC)c2)c1,0,0,0,21,0
Oc1cccc(Nc2c3ccccc3nc3ccccc23)c1,-,-,-,50.4,0
CCOc1ccccc1C1C(C#N)=C(N)SC(N)=C1C#N,0,0,0,0,-
O=C(NC(=S)Nc1ccc2[nH]c(=O)[nH]c2c1)c1ccccc1[N+](=O)[O-],-,-,-,0,-
N#Cc1cc2c(ccc3ccccc32)oc1=O,0,0,85,38,0
COc1cc(/C=C(\C#N)C(=O)Nc2cccc3ncccc23)cc(OC)c1OC,0,0,0,36,0
CCOc1cc(N2CCOCC2)c(OCC)cc1NC(=O)C(NC(=O)c1ccco1)C(C)C (stereo unspecified),0,0,0,0,-
CCCc1c2ccccc2nc2ccccc12,52,0,0,21,9.6
CC1=NN(C(=O)c2ccccc2)C(O)(c2ccc(Br)cc2)C1 (stereo unspecified),0,0,0,24.3,0
CC(C)Oc1cccc(-c2cc(C(=O)NC(=S)N(C)c3ccccc3C(=O)O)c3ccccc3n2)c1,0,0,0,0,-
O=C1NC(=S)N/C1=C/c1ccc2c(c1)OCO2,-,-,-,0,-
N#CC(CC(=O)c1ccc(F)cc1)c1ccc2c(c1)OCO2 (stereo unspecified),-,-,-,0,-
CC(=O)Nc1ccc(S(=O)(=O)NCc2nc(-c3cccc(C)c3)no2)cc1,-,-,-,15,39
COc1ccc(C)cc1N(CC(=O)NCCN1CCOCC1)S(=O)(=O)c1ccccc1,-,-,-,0,-
Cc1ccc(N2NC(=O)/C(=C\c3cc4c(cc3[N+](=O)[O-])OCO4)C2=O)cc1C,0,0,0,25,0
O=C(NCCN1CCOCC1)C1CCC(CNS(=O)(=O)c2ccc(Cl)cc2)CC1 (stereo unspecified),0,0,0,0,-
Cn1c(SCc2ccccc2F)nnc1-c1ccccn1,0,0,0,20,0
COc1ccccc1C(=O)NC(=S)Nc1ccc(N2CCCC2)cc1,0,0,0,20,0
CCOC(=O)CC(=O)CSc1nc2c(cc1C#N)CCC2,0,0,0,16,24
CC(=O)c1ccc(OCc2cc(C(=O)N3CCN(C4CCCC4)C(=O)C3)no2)cc1,-,-,-,0,-
Oc1ccccc1/C=N/Nc1cc(N2CCCC2)nc(N2CCCC2)n1,0,0,0,29,0
N#C/C(=C\c1ccc(O)c(Br)c1)C(=O)NCc1ccccc1,134,0,104,43,20
COC(=O)c1cc(NC(=O)c2ccc([N+](=O)[O-])cc2)c(=O)oc1C,0,0,0,18,0
SMILES,Runt-SMMHC FRET,Hck-Nef inh,Runt-CBFb FRET,RanGTP-Impb inh,YIC counter
Cc1ccc(C(=O)Nc2ncc(Cc3ccc(F)cc3)s2)o1,0,0,0,28,0
CCn1c(SCc2nc(-c3ccccc3)no2)nnc1-c1cccs1,0,0,0,23.7,0
Cc1sc2c(c1C)C(=O)NC(c1ccccc1F)N2 (stereo unspecified),0,0,0,24.3,0
CCOC(=O)[C@@H]1[C@H]2COc3ccccc3[C@H]2N2C(=O)N(c3ccc(C(F)(F)F)cc3)C(=O)[C@]12C,-,-,-,0,-
O=C(CN1C(=O)NC2(CCCc3ccccc32)C1=O)Nc1cc(F)ccc1F (stereo unspecified),-,-,-,0,-
CCCc1cc(=O)oc2c(CN3CCN(C)CC3)c(O)c(Cl)cc12,101.1,-,123.3,50.5,31.4
COC(=O)c1c(NC(=O)C2CC2)sc2c1CCN(C(C)=O)C2,0,0,0,0,-
CS(=O)(=O)N1CCN(c2ccc([N+](=O)[O-])c(NCc3ccccc3)c2)CC1,0,0,0,0,-
Cc1ccc2cc(C#N)c(N3CCCN(S(=O)(=O)c4ccc(F)cc4)CC3)nc2c1,0,0,0,18,25
CC(C)(C)c1ccc(S(=O)(=O)NCC(=O)N2CCN(C(=O)c3ccco3)CC2)cc1,0,0,0,21,0
O=C(Nc1ccc(CN2CCCCC2)cc1)Nc1ccc(Br)cc1Cl,0,0,0,0,-
COc1ccc(-c2csc(NC(=O)C3CC(=O)N(c4ccc5c(c4)OCCO5)C3)n2)cc1 (stereo unspecified),0,0,0,0,-
N=c1c(S(=O)(=O)c2ccc(Br)cc2)cc2c(=O)n3ccccc3nc2n1C1CCCCC1,-,-,-,22,0
Cc1ccc(Cl)cc1N1C(=O)CC(Sc2ncccn2)C1=O (stereo unspecified),-,-,-,16,0
COc1cc(OC)c(C(=O)Nc2cccc(C(C)=O)c2)cc1OC,0,0,0,0,-
CCc1cc(=O)oc2c(CNCc3ccc(OC)cc3OC)c(O)c(Cl)cc12,-,-,-,34,32
COc1ccc(CCNC(=O)c2cc3c(=O)n4ccccc4nc3n(C3CCCCC3)c2=N)cc1OC,-,-,-,23,26
CC(C)(C)Sc1ccc([N+](=O)[O-])cc1C(=O)Nc1ccncc1,0,0,0,0,-
CC(C)c1ccc(NC(=O)C(c2ccc3c(c2)OCO3)N2CCCCC2)cc1 (stereo unspecified),0,0,0,0,-
COc1cccc(OCC(O)CN2CCN(C)CC2)c1 (stereo unspecified),-,-,-,0,-
COCCCNc1c2c3c(cccc3[nH]c1=O)C(=O)c1ccccc1-2,0,0,0,-,-
CCCCn1c(O)c(N=NC(=O)c2ccncc2)c2cc(Br)ccc21,0,0,0,0,-
O=C(Nc1ccccc1F)Nc1cc(S(=O)(=O)N2CCOCC2)ccc1N1CCCC1,0,0,0,0,-
COC(=O)C(C)Oc1ccc2c(c1)O/C(=C\c1ccco1)C2=O (stereo unspecified),-,-,-,21,17
COC(=O)c1ccc(COc2ccccc2/C=C(\C#N)C(=O)Nc2c(C)cccc2C)cc1,0,0,0,0,-
SMILES,Runt-SMMHC FRET,Hck-Nef inh,Runt-CBFb FRET,RanGTP-Impb inh,YIC counter
CC1(C)Cc2c(cnn2-c2ccc(F)cc2)C(NC(=O)CCN2CCCCC2=O)C1 (stereo unspecified),-,-,-,0,-
COCCCn1c(C(=O)NCCN2CCOCC2)cc2c(=O)n3cccc(C)c3nc21,-,-,-,0,-
CC(C)c1cc(N2CCN(C(=O)c3ccco3)CC2)n2c(nc3ccccc32)c1C#N,-,0,0,?,16
Nc1c(C(=O)NC2CCCC2)c2nc3ccccc3nc2n1/N=C/c1ccco1,0,0,0,26,9.5
c1ccc2sc(NC3=NCN(CCN4CCOCC4)CN3)nc2c1,0,0,0,28,0
COc1cccc2cc(/C(C)=N/Nc3nc(-c4cc(C)ccc4C)cs3)c(=O)oc12,0,0,0,0,-
COc1ccc(CCNC(=O)c2cc3c(=O)n4ccccc4nc3n(CC3CCCO3)c2=N)cc1OC (stereo unspecified),-,-,-,18,27
